The species named for assay [1] is Rattus norvegicus. Description: Inhibition of A-23187 stimulated Thromboxane B2 production from rat platelets by 10 uM. The assay is classed as functional. Also noted: scale not given: the % may be the effect or the level left. The method, boiled down: (§1)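 Rat platelets from citrate-dextrose blood with PGE1 were sedimented and labelled with [3H]AA (20 µCi/mL, 2.0 h, room temperature), gel-filtered, and used at 5 × 10^8 cells/mL. Stimulation used A23187 2 µM (DMSO 0.4%) plus compound (DMSO 0.2%), stopped with 0.1 N HCl. [3H]AA and [3H]TXB2 were separated by TLC and counted. Result given as % of A23187-induced increase over DMSO control, mean ± SEM of three experiments.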

In assay [2] the target is T1, Phospholipase A2, membrane associated (Homo sapiens, UniProt P14555).
T1 sequence (P14555 whole entry): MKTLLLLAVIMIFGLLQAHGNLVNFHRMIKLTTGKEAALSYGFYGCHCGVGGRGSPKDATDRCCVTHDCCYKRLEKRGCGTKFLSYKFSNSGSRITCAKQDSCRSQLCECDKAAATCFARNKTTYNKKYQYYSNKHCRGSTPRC
As to the kind of experiment: In vitro inhibition of human recombinant secretory Phospholipase A2 (group II). The method, boiled down:
(§2)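 PLA2 enzymes: recombinant human group I or II, or group II purified from rat platelets (single ~14 kDa band on SDS-PAGE). Substrate was 1-palmitoyl-2-[1-14C]linoleoyl-PE diluted with egg-yolk PE to 2000 dpm/nmol. Reaction started by adding enzyme, adjusted so hydrolysis stayed below 20%. Compounds in DMSO (2% final) against a DMSO control. IC50 read graphically from % inhibition vs log concentration, three independent experiments in duplicate.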

A further assay has as its target Phospholipase A2 (Homo sapiens, UniProt P04054). As to the kind of experiment: In vitro inhibition of human recombinant secretory Phospholipase A2 (group I). The method, boiled down: as §2
The target in assay [3] is T2, Phospholipase A2, membrane associated (Rattus norvegicus, UniProt P14423).
T2 sequence (P14423 whole entry): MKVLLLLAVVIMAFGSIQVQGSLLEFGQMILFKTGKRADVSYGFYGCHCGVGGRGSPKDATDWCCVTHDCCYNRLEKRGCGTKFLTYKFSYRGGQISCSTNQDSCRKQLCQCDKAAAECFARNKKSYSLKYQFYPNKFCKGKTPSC
Description: In vitro inhibition of rat secretory Phospholipase A2 (group II). The method, boiled down: as §2

The species named for assay [4] is Rattus norvegicus. Description: Inhibition of A-23187 stimulated Arachidonic acid production from rat platelets by 10 uM. The assay is classed as functional. Details: scale not given: the % may be the effect or the level left; call rule not given here. The method, boiled down: as §1
Assay [5] deals with T2, Phospholipase A2, membrane associated. Description: In vitro inhibition of rat secretory Phospholipase A2 (group II); No inhibition. The method, boiled down: as §2
Assay [6] addresses T1, Phospholipase A2, membrane associated. Description: In vitro inhibition of human recombinant secretory Phospholipase A2 (group II); No inhibition. The method, boiled down: as §2

Chain of Phospholipase A2 (P04054 whole entry): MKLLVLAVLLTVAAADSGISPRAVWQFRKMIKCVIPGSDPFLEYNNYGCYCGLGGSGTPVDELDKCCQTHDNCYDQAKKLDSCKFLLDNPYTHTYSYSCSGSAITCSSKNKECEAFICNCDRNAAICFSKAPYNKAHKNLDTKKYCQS

`COc1cc(OC)c(C(=O)Oc2c(C)c(C)c(C(=O)Oc3c(C)c(C)c(C(=O)O)c(OC)c3C)c(OC)c2C)cc1Oc1cc(C)c(OC)c(C(=O)Oc2c(C)c(C)c(C(=O)Oc3c(C)c(C)c(C(=O)O)c(OC)c3C)c(OC)c2C)c1`: the Activity amounted to 0% in the assay listed under Rattus norvegicus [1] and 19.7% in the assay listed under Rattus norvegicus [4]. Moreover, the values for the IC50 (in assay [2]; at Phospholipase A2; in assay [3]) were 0.24 µM, 6.6 µM and 0.035 µM, respectively.
For the compound `COc1c(C)c(OC(=O)c2c(C)c(C)c(OC(=O)/C=C/C(=O)Oc3c(C)c(C)c(C(=O)Oc4c(C)c(C)c(C(=O)O)c(OC)c4C)c(OC)c3C)c(C)c2OC)c(C)c(C)c1C(=O)O`, the Activity in the assay filed under Rattus norvegicus [1] amounted to 65.8%; in the assay listed under Rattus norvegicus [4], 70.7%. Also, the IC50 in assay [2] is 2.2 µM; at Phospholipase A2 it was above 100 µM; in assay [3], 0.33 µM.
Regarding `COc1c(C)c(OC(=O)c2c(C)c(C)c(OC(=O)c3cc(=O)cc(C(=O)Oc4c(C)c(C)c(C(=O)Oc5c(C)c(C)c(C(=O)O)c(OC)c5C)c(OC)c4C)o3)c(C)c2OC)c(C)c(C)c1C(=O)O`, the Activity is 46.3% in the assay filed under Rattus norvegicus [1] and 55.2% in the assay filed under Rattus norvegicus [4]. The figures for the IC50 (in assay [2]; at Phospholipase A2; in assay [3]) were 5.8 µM, 100 µM and 0.88 µM, respectively.
`COc1c(C)c(OC(=O)c2c(C)c(C)c(OC(=O)CCC(=O)Oc3c(C)c(C)c(C(=O)Oc4c(C)c(C)c(C(=O)O)c(OC)c4C)c(OC)c3C)c(C)c2OC)c(C)c(C)c1C(=O)O`: the values for the IC50 (in assay [2]; at Phospholipase A2; in assay [3]) were 0.94 µM, 60 µM and 0.04 µM, respectively.
On to `COc1c(C)c(OC(=O)c2c(C)c(C)c(OC(=O)c3cccc(C(=O)Oc4c(C)c(C)c(C(=O)Oc5c(C)c(C)c(C(=O)O)c(OC)c5C)c(OC)c4C)c3)c(C)c2OC)c(C)c(C)c1C(=O)O`, for which the Activity was found to be 0.1% in the assay filed under Rattus norvegicus [1] and 49.2% in the assay listed under Rattus norvegicus [4]. The IC50 in assay [2] is 0.23 µM; at Phospholipase A2, above 100 µM; in assay [3], 0.12 µM.
On to `Cc1c(O)c(Cc2c(C)c(C(=O)Oc3c(C)c(C)c(C(=O)Oc4c(C)c(C)c(C(=O)O)c(O)c4C)c(O)c3C)c(O)c(C)c2O)c(C)c(C(=O)Oc2c(C)c(C)c(C(=O)Oc3c(C)c(C)c(C(=O)O)c(O)c3C)c(O)c2C)c1O`, for which the IC50 is 2.4 µM in assay [2], above 100 µM on Phospholipase A2 and 0.95 µM in assay [3].
In the same order, the values of `COc1ccc(Oc2ccc(OC)c(C(=O)Oc3c(C)c(C)c(C(=O)O)c(OC)c3C)c2)cc1C(=O)Oc1c(C)c(C)c(C(=O)O)c(OC)c1C` are 75 µM, above 100 µM and 3.4 µM.
In the same order, the values of `COc1c(C)c(OC)c(C(=O)O)c(C)c1Cc1c(C)c(C(=O)Oc2c(C)c(C)c(C(=O)Oc3c(C)c(C)c(C(=O)O)c(OC)c3C)c(OC)c2C)c(OC)c(C)c1OC` are 3 µM, above 100 µM and 3 µM.
In the same order, the values of `COc1c(C)c(OC(=O)c2c(C)c(C)c(OC(=O)C3=C(C)[C@@](C)(O)C4(O)Oc5c(C)c(OC)c(C(=O)Oc6c(C)c(C)c(C(=O)O)c(OC)c6C)c(C)c5C[C@@]4(C)C3=O)c(C)c2OC)c(C)c(C)c1C(=O)O` (stereo partly drawn) [THIELOCIN A1] are 12 µM, 135 µM and 0.0033 µM.
On to `COc1c(C)c(OC)c(C(=O)Oc2c(C)c(C)c(C(=O)O)c(OC)c2C)c(C)c1Cc1c(C)c(C(=O)Oc2c(C)c(C)c(C(=O)O)c(OC)c2C)c(OC)c(C)c1OC`, for which the half-inhibitory concentration (IC50) in assay [2] amounted to 2.8 µM; at Phospholipase A2, 90 µM; in assay [3], 4.6 µM.
In the same order, the values of `COc1c(C)c(OC(=O)c2c(C)c(C)c(OC(=O)c3c(C)c(CN[C@@H](C)c4ccccc4)c(O)c(C)c3O)c(C)c2OC)c(C)c(C)c1C(=O)O` are 0.84 µM, 60 µM and 0.36 µM.
`COc1ccc(Sc2ccc(OC)c(C(=O)Oc3c(C)c(C)c(C(=O)Oc4c(C)c(C)c(C(=O)OCOC(=O)C(C)(C)C)c(OC)c4C)c(OC)c3C)c2)cc1C(=O)Oc1c(C)c(C)c(C(=O)Oc2c(C)c(C)c(C(=O)OCOC(=O)C(C)(C)C)c(OC)c2C)c(OC)c1C`: the values for the IC50 result (in assay [5]; at Phospholipase A2; in assay [6]) were “Not Active”, above 100 µM and “Not Active”, respectively.
Regarding `CCN(CC)CCCC(C)Nc1c2ccc(Cl)cc2nc2ccc(OC)cc12` (stereo not drawn) [QUINACRINE], the values for the IC50 in assay [2] and in assay [3] were 76 µM and 320 µM, respectively.
Turning to `COc1ccc(S(=O)(=O)c2ccc(OC)c(C(=O)Oc3c(C)c(C)c(C(=O)Oc4c(C)c(C)c(C(=O)O)c(OC)c4C)c(OC)c3C)c2)cc1C(=O)Oc1c(C)c(C)c(C(=O)Oc2c(C)c(C)c(C(=O)O)c(OC)c2C)c(OC)c1C`, the concentration for half-maximal inhibition (IC50) in assay [2] is 0.069 µM; on Phospholipase A2 it was 9 µM; in assay [3], 0.05 µM.
Consider `COc1c(C)c(OC(=O)c2c(C)c(C)c(OC(=O)c3c(C)cc(O)c(Cc4c(C)c(C(=O)Oc5c(C)c(C)c(C(=O)Oc6c(C)c(C)c(C(=O)O)c(OC)c6C)c(OC)c5C)c(O)c(C)c4O)c3O)c(C)c2OC)c(C)c(C)c1C(=O)O` [THIELOCIN B3], for which the Activity in the assay filed under Rattus norvegicus [1] was determined as 43.7%; in the assay listed under Rattus norvegicus [4], 60.3%. Moreover, the IC50 in assay [2] was determined as 0.076 µM; at Phospholipase A2, 18 µM; in assay [3], 0.012 µM.
Consider `COc1ccc(Oc2ccc(OC)c(C(=O)Oc3c(C)c(C)c(C(=O)Oc4c(C)c(C)c(C(=O)O)c(OC)c4C)c(OC)c3C)c2)cc1C(=O)Oc1c(C)c(C)c(C(=O)Oc2c(C)c(C)c(C(=O)O)c(OC)c2C)c(OC)c1C`, for which the Activity in the assay listed under Rattus norvegicus [1] is given as 0%; in the assay listed under Rattus norvegicus [4] it was 9%. Further, the IC50 worked out at 0.1 µM in assay [2], 6.5 µM at Phospholipase A2 and 0.042 µM in assay [3].
`COc1ccc(Sc2ccc(OC)c(C(=O)Oc3c(C)c(C)c(C(=O)Oc4c(C)c(C)c(C(=O)O)c(OC)c4C)c(OC)c3C)c2)cc1C(=O)Oc1c(C)c(C)c(C(=O)Oc2c(C)c(C)c(C(=O)O)c(OC)c2C)c(OC)c1C`: the values for the Activity in the assay filed under Rattus norvegicus [1] and in the assay filed under Rattus norvegicus [4] were 0% and 2.8%, respectively. Moreover, the IC50 amounted to 0.13 µM in assay [2], 55 µM on Phospholipase A2 and 0.049 µM in assay [3].
As for `COc1ccc(Sc2ccc(OC)c(C(=O)Oc3c(C)c(C)c(C(=O)O)c(OC)c3C)c2)cc1C(=O)Oc1c(C)c(C)c(C(=O)O)c(OC)c1C`, the IC50 in assay [2] was 4.8 µM; on Phospholipase A2, above 100 µM; in assay [3] it was 2.5 µM.
In the same order, the values of `COc1ccc([S+]([O-])c2ccc(OC)c(C(=O)Oc3c(C)c(C)c(C(=O)Oc4c(C)c(C)c(C(=O)O)c(OC)c4C)c(OC)c3C)c2)cc1C(=O)Oc1c(C)c(C)c(C(=O)Oc2c(C)c(C)c(C(=O)O)c(OC)c2C)c(OC)c1C` are 0.26 µM, 11 µM and 0.12 µM.
For `COc1ccc(Sc2ccc(OC)c(C(=O)Oc3c(C)c(C)c(C(=O)Oc4c(C)c(C)c(C(=O)O)c(OC)c4C)c(OC)c3C)c2)cc1C(=O)O` the same measures were 4.1 µM, 100 µM and 2.1 µM.
With `COc1c(C)c(OC)c(C(=O)Oc2c(C)c(C)c(C(=O)Oc3c(C)c(C)c(C(=O)O)c(OC)c3C)c(OC)c2C)c(C)c1Cc1c(C)c(C(=O)Oc2c(C)c(C)c(C(=O)Oc3c(C)c(C)c(C(=O)O)c(OC)c3C)c(OC)c2C)c(OC)c(C)c1OC`, the values for the IC50 (in assay [2]; at Phospholipase A2; in assay [3]) were 0.19 µM, above 100 µM and 0.13 µM, respectively.
`CC1=C(CC/C(C)=C/CCC2=CC[C@H](C3=CC(=O)O[C@H]3O)O[C@H]2O)C(C)(C)CCC1` [MANOALIDE]: the IC50 was determined as 1.5 µM in assay [2] and 2 µM in assay [3].

One may read the IC50 as the point on the concentration scale where inhibition reaches its midpoint.

Source of the values: ChEMBL document CHEMBL1129032, “Synthesis and phospholipase A2 inhibitory activity of thielocin B3 derivatives” (J Med Chem, 1996).
